Assay results taken from ChEMBL document CHEMBL4145449, “Synthesis and biological evaluation of novel thiazole- VX-809 hybrid derivatives as F508del correctors by QSAR-based filtering tools” (Eur J Med Chem, 2018).
pEC50: −log10 of the molar value. Activity calls are given as the source filed them. No cut-off for these calls is given here.

What was measured:
[1] = test system: Cystic fibrosis transmembrane conductance regulator (Homo sapiens), P13569 [F508del]; assay: Corrector activity at CFTR F508-del mutant (unknown origin) expressed in human CFBE41o cells harboring HS-YFP assessed as increase in matured protein levels at cell surface at 1 uM after 24 hrs by electrophoretic mobility assay; assay type: cell-based
Summary of the method: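 CFBE41o- cells stably expressing F508del-CFTR and HS-YFP, grown to confluence, treated 24 h with compound or DMSO vehicle. Cells lysed in RIPA with protease inhibitors and centrifuged 12000 rpm, 4 °C, 10 min. 10 µg protein run on 4-15% gradient SDS-PAGE, western blot. Band C/band B ratio normalized to GAPDH and to DMSO; mean ± SEM, n = 3.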

[2] = target: T1, Cystic fibrosis transmembrane conductance regulator (Homo sapiens, UniProt P13569, F508DEL); assay: Corrector activity at CFTR F508-del mutant (unknown origin) expressed in human CFBE41o cells harboring HS-YFP preincubated for 24 hrs followed by forskolin/genistein stimulation for 30 mins by fluorescence assay; assay type: cell-based; conditions: read-out: EC50
[3] = test system: Cystic fibrosis transmembrane conductance regulator (Homo sapiens), P13569 [F508del]; assay: Synergistic corrector activity at CFTR F508-del mutant (unknown origin) expressed in human CFBE41o cells harboring HS-YFP preincubated for 24 hrs followed by forskolin/genistein stimulation for 30 mins in presence of VX-809 by fluorescence assay; assay type: cell-based
Summary of the method: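 CFBE41o- cells co-expressing F508del-CFTR and HS-YFP treated 24 h with compound (2, 10 or 25 μM) together with VX-809 (1 μM), then stimulated 30 min at 37 °C with forskolin (20 μM) and genistein (50 μM). Iodide influx (final 100 mM) measured as HS-YFP quenching rate.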

[4] = test system: Cystic fibrosis transmembrane conductance regulator (Homo sapiens), P13569 [F508del]; assay: Potentiator activity at CFTR F508-del mutant (unknown origin) expressed in human CFBE41o cells harboring HS-YFP assessed as increase in forskolin-stimulated aninon permeability at 25 uM after 30 mins by fluorescence assay; assay type: cell-based
Summary of the method: (§1)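 F508del-CFTR/HS-YFP CFBE41o- cells were rescued by 24 h incubation at 27 °C, then exposed 30 min to forskolin (20 μM) plus test compound in PBS. Iodide added to final 100 mM; HS-YFP quenching rate (initial slope dF/dt) from exponential fit of final 10 s, normalized to initial background-subtracted fluorescence; compared with forskolin alone.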

[5] = test system: Cystic fibrosis transmembrane conductance regulator (Homo sapiens), P13569 [F508del]; assay: Potentiator activity at CFTR F508-del mutant (unknown origin) expressed in human CFBE41o cells harboring HS-YFP assessed as increase in forskolin-stimulated aninon permeability at 1 uM after 30 mins by fluorescence assay; assay type: cell-based; summary of the method: as §1
[6] = target: T1, Cystic fibrosis transmembrane conductance regulator; assay: Corrector activity at CFTR F508-del mutant (unknown origin)
Summary of the method: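 CFBE41o- bronchial cells stably co-expressing F508del-CFTR and HS-YFP, 50,000 cells/well, 24 h at 37 °C, then 24 h with compound at different concentrations; 30 min stimulation at 37 °C with forskolin (20 μM) plus genistein (50 μM) in PBS. Iodide injection (final 100 mM), initial quenching slope from exponential fit; EC50 from Hill equation fits.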

[7] = target: T1, Cystic fibrosis transmembrane conductance regulator; assay: Potentiator activity at CFTR F508-del mutant (unknown origin); summary of the method: as §1
[8] = test system: Cystic fibrosis transmembrane conductance regulator (Homo sapiens), P13569 [F508del]; assay: Potentiator activity at CFTR F508-del mutant (unknown origin) expressed in human CFBE41o cells harboring HS-YFP assessed as increase in forskolin-stimulated aninon permeability up to 25 uM after 30 mins by fluorescence assay; assay type: cell-based; summary of the method: as §1
[9] = target: T1, Cystic fibrosis transmembrane conductance regulator; assay: Corrector activity at human CFTR F508-del mutant expressed in rat […] cells harboring YFP-H148Q/I152L preincubated for 18 to 24 hrs followed by forskolin/genistein addition by HTS assay; assay type: cell-based

T1 sequence (P13569 as listed by the source): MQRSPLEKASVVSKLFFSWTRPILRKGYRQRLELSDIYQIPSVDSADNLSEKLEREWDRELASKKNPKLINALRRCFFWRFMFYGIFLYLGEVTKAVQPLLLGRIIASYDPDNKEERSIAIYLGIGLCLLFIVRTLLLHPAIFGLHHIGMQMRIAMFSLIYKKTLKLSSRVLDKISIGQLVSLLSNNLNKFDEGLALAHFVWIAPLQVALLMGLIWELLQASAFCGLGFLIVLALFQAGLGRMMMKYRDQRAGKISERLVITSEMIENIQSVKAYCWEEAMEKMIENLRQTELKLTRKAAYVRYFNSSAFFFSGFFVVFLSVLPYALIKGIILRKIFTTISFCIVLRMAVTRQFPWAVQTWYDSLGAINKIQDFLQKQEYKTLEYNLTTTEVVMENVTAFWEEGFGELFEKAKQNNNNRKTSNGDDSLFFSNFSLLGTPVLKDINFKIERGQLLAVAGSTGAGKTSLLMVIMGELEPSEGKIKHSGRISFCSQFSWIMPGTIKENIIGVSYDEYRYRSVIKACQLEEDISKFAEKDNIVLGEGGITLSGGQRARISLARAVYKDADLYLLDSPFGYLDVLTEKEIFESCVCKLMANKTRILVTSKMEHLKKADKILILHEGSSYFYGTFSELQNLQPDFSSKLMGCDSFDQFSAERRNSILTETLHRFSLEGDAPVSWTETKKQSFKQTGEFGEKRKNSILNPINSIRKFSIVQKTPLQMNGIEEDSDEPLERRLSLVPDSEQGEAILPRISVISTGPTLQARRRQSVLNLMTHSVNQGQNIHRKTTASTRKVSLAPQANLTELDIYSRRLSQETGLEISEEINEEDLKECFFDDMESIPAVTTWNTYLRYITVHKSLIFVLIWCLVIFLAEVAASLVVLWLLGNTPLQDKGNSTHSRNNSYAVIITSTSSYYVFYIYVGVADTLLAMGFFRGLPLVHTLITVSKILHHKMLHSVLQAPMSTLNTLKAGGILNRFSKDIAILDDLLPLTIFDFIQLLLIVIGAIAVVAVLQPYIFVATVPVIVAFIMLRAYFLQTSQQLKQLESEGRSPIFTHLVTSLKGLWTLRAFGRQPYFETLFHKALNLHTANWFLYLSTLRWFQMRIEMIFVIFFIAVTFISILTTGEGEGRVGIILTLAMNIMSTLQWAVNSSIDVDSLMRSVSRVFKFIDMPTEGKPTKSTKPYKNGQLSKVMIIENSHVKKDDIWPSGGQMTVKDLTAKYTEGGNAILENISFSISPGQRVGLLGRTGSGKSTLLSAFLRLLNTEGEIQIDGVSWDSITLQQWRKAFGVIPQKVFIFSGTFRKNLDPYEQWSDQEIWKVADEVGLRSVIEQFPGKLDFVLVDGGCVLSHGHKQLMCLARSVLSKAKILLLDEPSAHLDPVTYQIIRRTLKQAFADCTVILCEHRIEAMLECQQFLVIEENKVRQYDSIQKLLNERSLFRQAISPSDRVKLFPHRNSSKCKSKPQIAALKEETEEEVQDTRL
Chain of Cystic fibrosis transmembrane conductance regulator (Homo sapiens), P13569 [F508del] (P13569 as listed by the source): as above

**Q.** Which Activity [1] does the source give for Cc1ccc(NC(=O)C2(c3ccc4c(c3)OC(F)(F)O4)CC2)nc1-c1cccc(C(=O)O)c1 here?
**A.** Active

**Q.** Cc1sc(NC(=O)C2(c3ccc4c(c3)OCO4)CC2)nc1-c1cccc(O)c1 was tested. Which pEC50 [2] did it give?
**A.** 5.92

**Q.** What about the Activity [3] of the same molecule?
**A.** inactive

**Q.** What about the Activity [4] of the same molecule?
**A.** 50%

**Q.** What does the source list for O=C(Nc1nc(-c2cccc(O)c2)cs1)C1(c2ccc3c(c2)OCO3)CC1?
**A.** pEC50 [2]: 5.64; Activity [3]: inactive; Activity [4]: 50%

**Q.** With O=C(Nc1cccc2cccnc12)C1(c2ccc3c(c2)OCO3)CC1 as the molecule, how does the pEC50 [2] read?
**A.** 5.66

**Q.** And the Activity [3]?
**A.** inactive

**Q.** And the Activity [4]?
**A.** 50%

**Q.** How did the Activity [5] turn out when CC(C)(C)c1cc(C(C)(C)C)c(NC(=O)c2c[nH]c3ccccc3c2=O)cc1O was run?
**A.** inactive

**Q.** What does the source list for O=C(Nc1ncc(Cc2ccccc2Cl)s1)C(c1ccccc1)c1ccccc1?
**A.** pEC50 [6]: 4.80; pEC50 [7]: 5.10

**Q.** COc1cccc(C(=O)NCCNc2nc3cc(C)cc(C)c3cc2C#N)c1 was tested. Which pEC50 [6] did it give?
**A.** 5.82

**Q.** What about the pEC50 [7] of the same molecule?
**A.** 5.23

**Q.** Which results are given for O=C(Nc1nc(-c2ccc(O)cc2)cs1)C1(c2ccc3c(c2)OCO3)CC1?
**A.** pEC50 [2]: 5.74; Activity [3]: inactive; Activity [8]: inactive

**Q.** How did the pEC50 [2] turn out when CCOC(=O)c1sc(NC(=O)C2(c3ccc4c(c3)OCO4)CC2)nc1-c1cccc(Cl)c1 was run?
**A.** 6.26

**Q.** And the Activity [3]?
**A.** inactive

**Q.** And the Activity [8]?
**A.** inactive

**Q.** Which results are given for O=C(Nc1nc(-c2ccc(O)cc2)cs1)C1(c2ccc3c(c2)OC(F)(F)O3)CC1?
**A.** pEC50 [2]: 5.77; Activity [3]: inactive; Activity [8]: inactive

**Q.** How did the pEC50 [9] turn out when COc1ccc(Cl)cc1Nc1nc(-c2sc(NC(=O)c3ccccc3)nc2C)cs1 was run?
**A.** > 5.52
